Source: PubChem (several laboratories)
Jurkat NFkB inh: inhibitors of induced NF-kB luciferase reporter, primary screen, TCR NF-kB activation inhibitor project, cell-based, luminescence, uHTS; Jurkat, PMA/ionomycin-induced NF-kB luciferase reporter; inhibition, % at 4 µM; 330,000 compounds, 0.53% hits; AID 435003, 2010; in the data active = inhibition above about 50%
697 NFkB inh: inhibitors of PMA/ionomycin-induced NF-kB reporter, 697 cells, primary screen, B-cell NF-kB inhibitor project, cell-based, luminescence, uHTS; inhibition, % at 4 µM; AID 435022, 2010; 330,000 compounds, 0.33% hits; 697 B-cell NF-kB luciferase reporter, 16 h; in the data active = inhibition above about 35%
NR2E3 ag-1: NR2E3 agonists in two-hybrid cells, primary screen, cell-based, luminescence, CHO-S, Gal4-NCOR/VP16-NR2E3. Photoreceptor-specific nuclear receptor (Homo sapiens), Q9Y5X4. luciferase. inhibition of corepressor binding, % at 3.98 µM. 360,000 compounds, 0.35% hits;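 active = inhibition above the mean of all tested compounds plus 3 SD, cut at about 70% in these data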;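 note: higher means lower luciferase signal from less NR2E3 corepressor binding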
GalR3 antag: GalR3 antagonists in HEK293 cells, primary screen, cell-based, fluorescence readout; inhibition, % at 3 µM; Galanin receptor type 3 (Homo sapiens), O60755; HEK293 GalR3-CNG cAMP membrane potential fluorescence; galR3 body fused to GalR1 C-terminus; 360,000 compounds, 0.44% hits;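 active = inhibition above the screen-wide average plus 3 SD, cut at about 13% in these data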;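 note: forskolin and galanin both at EC90 stimulate the cells; cAMP rise reported by CNG channel membrane potential dye signal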
NR2E3 ag-2: inhibitors of NR2E3-RetCOR corepressor binding, primary screen, NR2E3 agonist project, biochemical, TR-FRET, GST-NR2E3, biotin-RetCOR; Photoreceptor-specific nuclear receptor (Homo sapiens), Q9Y5X4; 1536-well; 320,000 compounds, 0.12% hits; inhibition of corepressor binding, % at 4.78 µM;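 active = percent inhibition above the cutoff of mean plus 3 SD of all tested compounds, set per screening campaign, cut at about 20% in these data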
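Assay system: NR2E3–RetCOR corepressor complex. Quantity: 1.35 nM GST-NR2E3. Buffer or medium: pH 7.5 Tris-based buffer. Reagent: biotinylated RetCOR corepressor at 7 nM final. Schedule: 5 h at 4 °C. Detection: TR-FRET, emission read at 617 and 671 nm. Replicates: one well per compound, singlicate testing.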
JMJD2C inh: inhibitors of GASC-1 histone demethylase, primary screen, biochemical, fluorescence, DELFIA europium; inhibition, % at 2.35 µM; GST-JMJD2C(1-420) H3K9me3 demethylation; 330,000 compounds, 0.069% hits; AID 2099, 2009;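 active = more than half of a compound's replicate wells show inhibition beyond 50%, single wells judged on their own value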;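 note: signal counts dimethyl H3K9 product captured on neutravidin plate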
Target sequence (Q9H3R0 1-420 limits assumed): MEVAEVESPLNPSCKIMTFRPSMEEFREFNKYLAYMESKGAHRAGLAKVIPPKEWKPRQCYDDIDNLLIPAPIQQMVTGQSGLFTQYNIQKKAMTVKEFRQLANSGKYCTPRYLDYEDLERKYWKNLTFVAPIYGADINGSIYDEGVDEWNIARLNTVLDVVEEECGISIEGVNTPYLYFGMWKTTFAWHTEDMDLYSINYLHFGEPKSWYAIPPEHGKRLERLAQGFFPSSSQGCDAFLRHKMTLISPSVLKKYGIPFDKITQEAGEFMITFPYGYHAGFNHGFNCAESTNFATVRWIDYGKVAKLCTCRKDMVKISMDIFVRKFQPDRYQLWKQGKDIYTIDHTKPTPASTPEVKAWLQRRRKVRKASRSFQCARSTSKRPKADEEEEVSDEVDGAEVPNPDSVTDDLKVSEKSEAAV
NR2E3 ag confirm: NR2E3 agonist confirmation in cells, cell-based, luminescence, CHO-S two-hybrid | shares compounds with NR2E3 ag-1 | CHO-S mammalian two-hybrid NR2E3-NCOR, luciferase luminescence | inhibition, % at 3.98 µM | 2,300 compounds, 51% hits | AID 624378, 2012;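 active = average inhibition above a cutoff equal to the mean inhibition of all tested compounds plus one SD, cut at about 70% in these data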
GAL4-VP16 luc: GAL4-VP16 reporter modulators, confirmation, counter-screen for NR2E3 agonist project, cell-based, luminescence, CHO-S, high throughput; inhibition, % at 3.98 µM; CHO-S GAL4-VP16 luciferase reporter; 2,300 compounds, 29% hits; shares compounds with NR2E3 ag-1;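 active = mean inhibition above a cutoff equal to the average over all tested compounds plus one standard deviation, cut at about 70% in these data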;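 note: luciferase from a UAS reporter driven by GAL4-VP16 transactivation; higher means less reporter light so more repression of VP16 activity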
A number is an active result; . = inactive; / = no result shown. The list is not random: actives were taken first. Their share in the collection is about 1.5%.

SMILES	Jurkat NFkB inh	697 NFkB inh	NR2E3 ag-1	GalR3 antag	NR2E3 ag-2	JMJD2C inh	NR2E3 ag confirm	GAL4-VP16 luc
N#Cc1c(NC(=O)CSc2nc(N)cc(=O)[nH]2)sc2c1CCCCCC2	.	.	.	.	.	.	.	.
Cc1cc(C)c(S(=O)(=O)/N=C2\C=C(Nc3ccc(C(=O)O)cc3)C(=O)c3ccccc32)c(C)c1	.	.	112	.	.	.	100	98
CN(Cc1ccccc1)C(=O)Cn1c(=O)oc2cc(S(=O)(=O)NCc3ccccc3)ccc21	.	.	.	.	.	.	.	.
CC1=CC(C)(C)N2C(=O)C(=O)c3cc(OC(=O)c4ccco4)cc1c32	.	.	.	.	.	.	/	/
O=C(NCC(c1cccs1)N1CCOCC1)c1cc(F)cc(F)c1 (configuration not stated)	/	/	.	.	/	/	/	/
CON1C(=O)C(=O)N(OC)C(C)(C)C1(C)C	.	.	.	.	.	.	/	/
Cc1cccc(NC(=O)CSc2nc(C3CC3)nc3ccccc23)c1	.	.	.	.	.	.	/	/
Cn1nnnc1Sc1ncnc2scc(-c3ccccc3)c12	.	.	.	.	.	.	.	.
COC(=O)Nc1ccc(S(=O)(=O)N2CCCc3cccc(O)c32)cc1	.	.	.	.	.	.	/	/
CC1CCN(c2ccc(S(=O)(=O)N3CCC(C)CC3)cc2N)CC1	.	.	100	.	.	.	87	72
Cc1ccc(S(=O)(=O)N2CCN(c3ncnc4sccc34)CC2)cc1	.	.	103.4	.	.	.	93.8	82.7
COc1cc(OC)nc(-n2ncc(Br)c(Br)c2=O)n1	/	/	74	.	.	.	97	.
CCCCN(C=O)c1c(CC)nc2c(OCC(=O)c3ccc(F)cc3)cccn12	/	/	.	.	/	/	/	/
c1ccc(-c2cnc(-c3ccccn3)nn2)cc1	.	.	.	.	.	.	/	/
COc1ccc(COC(=O)c2cc(S(=O)(=O)N3CCCCC3)ccc2N2CCOCC2)cc1	.	.	.	.	.	.	/	/
CN(Cc1cccc(F)c1)C(=O)c1cccc(S(=O)(=O)N2CCN(Cc3ccccc3)CC2)c1	.	.	.	.	.	.	.	.
COc1ccc(N2CCN(C(=O)c3ccc(CS(=O)c4cccc(C)c4)o3)CC2)cc1 (configuration not stated)	.	.	.	.	.	.	/	/
Cc1ccccc1C(=O)N1CCN(c2ccc(NC(=O)c3cccnc3)cc2)CC1	.	.	.	.	.	.	/	/
Cc1cc(C(=O)Nc2cnc3ccccc3c2)ccc1[N+](=O)[O-]	.	.	.	.	.	.	/	/
Cc1cc(Nc2nc3ccccc3[nH]c2=O)n(-c2ccccc2)n1	.	.	.	.	.	/	.	.
COc1cc(/C=N/NC(=O)c2[nH]nc3c2CCc2ccccc2-3)ccc1O	.	.	.	.	.	.	.	.
Cc1ccccc1C(=O)N1CCN(c2ccc(NC(=O)c3ccc4c(c3)OCO4)cc2)CC1	.	.	75	.	.	.	91	.
Cc1nn(-c2ccccc2)c(N)c1-c1ccccc1	.	.	.	.	.	.	/	/
O=C(CN1CCOCC1)Nc1ccccc1Sc1ccc(Cl)cc1	.	.	.	.	.	.	/	/
Cn1nnnc1Sc1ncnc2scc(-c3cccc4ccccc34)c12	.	.	.	.	/	/	.	.
SMILES	Jurkat NFkB inh	697 NFkB inh	NR2E3 ag-1	GalR3 antag	NR2E3 ag-2	JMJD2C inh	NR2E3 ag confirm	GAL4-VP16 luc
CSc1nsc(SCC(=O)Nc2ccc(NC(C)=O)cc2)n1	.	.	.	.	.	.	/	/
COc1cc(/C=N/NC(=O)c2cc(C34CC5CC(CC(C5)C3)C4)[nH]n2)ccc1O	.	.	70	.	.	.	.	.
O=S(=O)(c1ccccc1C(F)(F)F)N1CCN(c2ncnc3sccc23)CC1	.	.	.	.	/	.	.	.
O=C(O)c1ccc(NC2=C/C(=N/S(=O)(=O)c3cccs3)c3ccccc3C2=O)cc1	/	/	.	.	/	/	/	/
COc1cc(/C=N/NC(=O)c2ccc(NC(=O)C3CCCCC3)cc2)ccc1O	.	.	.	.	/	.	/	/
C[N+]1(CC(=O)OCCCC2CCCCC2)CCCC1	.	.	.	.	.	.	/	/
COc1ccccc1N1CCN(C(=O)C2CCN(S(=O)(=O)c3ccc4c(c3)CC(C)N4C(=O)C3CC3)CC2)CC1 (configuration not stated)	.	.	.	.	.	.	/	/
Cc1cc(N2CCN(C(=O)c3cccs3)CC2)c(F)cc1[N+](=O)[O-]	.	.	79	.	.	.	82	.
CC1Cc2cc(S(=O)(=O)N3CCC(C(=O)N4CCN(c5ccccc5F)CC4)CC3)ccc2N1C(=O)C1CC1 (configuration not stated)	.	.	74	.	.	.	.	.
Cn1c(=O)cc(OCC(=O)NCc2ccccn2)c2ccccc21	.	.	.	.	.	.	/	/
Oc1ccccc1/C=N/NC(=S)NC1CC2CC1C1C=CCC21 (configuration not stated)	.	.	.	.	.	.	.	.
O=Cc1cc2ccccc2nc1SCc1ccc(Cl)cc1	.	.	.	.	.	.	/	/
O=C(NN=C1CCCC1)c1[nH]c2ccc(Br)cc2c1-c1ccccc1	.	.	/	.	.	/	/	/
Cc1cc[n+](CC[n+]2ccc(C)cc2)cc1	.	.	.	.	.	.	/	/
O=C(Cc1ccc(-c2ccccc2)cc1)NCc1cccnc1	.	.	.	.	.	.	/	/
CC(C)n1cnc2c(Nc3ccc(F)c(Cl)c3)nc(NCCO)nc21	.	.	.	.	.	.	/	/
